Screening data as filed in PubChem BioAssay.
CHOP UPR activ = apoptotic UPR (CHOP) activation; 330,000 tested, 0.34% active; activation, % at 10 µM; CHO-CHOP luciferase reporter, luminescence; percent of tunicamycin response over DMSO baseline;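 active = at 10 µM dose, activation of 40% or more, normalized to positive control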;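 note: 100% = tunicamycin at 10 µg/mL and 0% = DMSO alone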
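Assay system: CHO-CHOP cells, stable luciferase reporter of PERK-eIF2a-CHOP signalling / Buffer or medium: F12 plus 10% serum / Compound dosing: one dose, 10 µM in 0.5% DMSO / Times: 6 h compound treatment, 37 °C / Technique: luciferase luminescence / Read-out: % reporter activation, DMSO baseline versus tunicamycin full activation / Benchmarks: tunicamycin and DMSO controls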
Hep lipid drop = hepatic lipid droplet formation modulation; 240,000 tested, 0.4% active; AID 1656; AML12 mouse hepatocytes, oleate lipid droplets, BODIPY imaging; inhibition, % at 6.5 µM;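 active = lipid droplet intensity inhibited by at least 50%, with more than 500 cells counted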
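Assay system: AML12 mouse liver cells | Compound: 6.5 µM single-point dosing | Schedule: Overnight exposure | Technique: Fluorescence imaging, 20x objective, two fields per well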
UPR XBP1 act = adaptive UPR (XBP1) activation; activation, % at 20 µM; CHO-XBP1 luciferase reporter, IRE1-XBP1 UPR activation, luminescence; percent of tunicamycin response, DMSO as zero; 330,000 tested, 0.33% active;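 active = versus positive control, 20 µM dose yields 30% or more activation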;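 note: 100% = tunicamycin at 10 µg/mL and 0% = DMSO only wells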
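Assay system: CHO-XBP1 luciferase reporter cells; Schedule: 6 h treatment, 37 °C; Detection: glow luminescence from Steady-Glo reagent; Benchmarks: high control tunicamycin 10 µg/mL final, low control DMSO vehicle only.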
CHOP inh = blocks CHOP induction under ER stress; CHO-K1 CHOP-promoter luciferase, tunicamycin-induced, 15-18 h; inhibition, % at 10 µM; 220,000 tested, 3.8% active; AID 2732;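 active = compounds that reduced the stress-induced luciferase reporter signal by more than about 70% of percent inhibition, limit read from the data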;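 note: 0% = tunicamycin plus vehicle and 100% = wells without tunicamycin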
TMEM16A inh = blocks the mouse calcium-activated chloride channel TMEM16A; Q8BHY3; HEK293 TMEM16A/YFP iodide influx fluorescence, ionomycin; normalized B-score (activity score, 25-100; higher = stronger inhibition) at 10 µM; 310,000 tested, 1.2% active; AID 588511;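 active = ratio plate-corrected score three or more library SD toward inhibition, starting fluorescence score within five deviations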;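 note: score derived from kinetic fluorescence span divided by baseline fluorescence per well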
Target sequence (Q8BHY3 whole entry, looked up): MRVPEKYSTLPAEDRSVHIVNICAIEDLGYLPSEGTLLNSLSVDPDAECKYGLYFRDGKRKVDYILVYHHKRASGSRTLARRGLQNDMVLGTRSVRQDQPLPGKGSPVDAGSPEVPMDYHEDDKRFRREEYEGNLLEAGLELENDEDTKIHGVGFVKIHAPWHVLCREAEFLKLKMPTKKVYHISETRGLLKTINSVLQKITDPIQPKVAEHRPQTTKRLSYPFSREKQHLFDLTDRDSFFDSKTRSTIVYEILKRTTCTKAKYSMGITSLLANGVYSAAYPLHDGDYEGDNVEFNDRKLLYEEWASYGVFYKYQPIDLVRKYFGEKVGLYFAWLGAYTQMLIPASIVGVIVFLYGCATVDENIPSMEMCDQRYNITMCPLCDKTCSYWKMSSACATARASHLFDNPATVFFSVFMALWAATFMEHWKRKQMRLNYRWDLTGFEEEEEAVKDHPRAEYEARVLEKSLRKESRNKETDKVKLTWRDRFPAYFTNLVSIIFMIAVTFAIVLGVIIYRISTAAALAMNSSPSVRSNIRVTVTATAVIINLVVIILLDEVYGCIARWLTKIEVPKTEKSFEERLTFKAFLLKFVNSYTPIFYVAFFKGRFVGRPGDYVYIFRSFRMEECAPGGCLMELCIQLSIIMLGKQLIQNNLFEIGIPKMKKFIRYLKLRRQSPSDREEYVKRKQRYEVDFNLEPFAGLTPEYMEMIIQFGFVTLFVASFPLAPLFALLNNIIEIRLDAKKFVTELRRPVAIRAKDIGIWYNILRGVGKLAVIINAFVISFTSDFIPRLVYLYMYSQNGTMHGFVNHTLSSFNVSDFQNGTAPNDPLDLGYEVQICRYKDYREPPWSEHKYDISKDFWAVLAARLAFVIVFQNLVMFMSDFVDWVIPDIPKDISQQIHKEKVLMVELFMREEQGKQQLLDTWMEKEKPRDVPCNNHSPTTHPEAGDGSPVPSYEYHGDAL
TMEM16A act = mouse TMEM16A channel activation, primary screen; HEK293 TMEM16A/YFP-H148Q/I152L, iodide quench fluorescence; stronger effect = lower value; Q8BHY3; B-score at 10 µM; 340,000 tested, 0.3% active;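 active = fluorescence-ratio B-score plate-corrected deviation score at least 3 library SD below zero, with starting fluorescence score within 5 deviations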;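 note: channel opened by trigger with iodide after compound preincubation; score built on the fluorescence ratio of max minus min over baseline; more negative score means more quench and so TMEM16A activation or potentiation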
The depositor's hits bear a star; i = inactive; ? = inconclusive; . = not tested or not shown. Compounds with a hit are over-represented: about 4.2% of the library has one in this group of screens.

SMILES	CHOP UPR activ	Hep lipid drop	UPR XBP1 act	CHOP inh	TMEM16A inh	TMEM16A act
CC(C)Cc1ccc(C(C)C(=O)Nc2ncccn2)cc1 (stereo not given)	-2	2	-2	29	i	i
CCOc1ccccc1C(=O)N1CCN(c2cccc(Cl)c2)CC1	2	?	12	.	i	i
O=c1cc(N2CCCCC2)c(-c2ccccc2)nn1Cc1ccc(Cl)cc1	2	.	-1	71*	i	i
CCC(=O)c1ccc(N2CCN(C(=O)c3ccc(F)cc3)CC2)c(F)c1	-1	1	-1	1	25*	i
O=S(Cc1ccccc1)CC(O)(c1ccc(Cl)cc1)c1ccc(Cl)cc1 (stereo not given)	0	.	0	85*	i	i
Cc1ccc2nc(Nc3ccccc3)c(/C=N/O)c(=O)n2c1	1	2	0	14	i	i
N#CC1=C(N)Oc2n[nH]c(-c3cccs3)c2C1C1C=CCCC1 (stereo not given)	-1	0	-3	96*	i	i
Cc1cccc(OCC(=O)N/N=C/CC(C)c2ccccc2)c1C (stereo not given)	2	-1	0	77*	i	i
Cc1ccc(C)c(C(=O)Nc2ccncc2)c1	-1	-4	-2	.	i	i
Cc1onc(-c2ccccc2Cl)c1C(=O)NC(=S)NCC(=O)c1ccccc1	4	-17	4	-43	i	-9*
O=C(Nc1ccc(N2CCOCC2)c(Cl)c1)c1cc2ccccc2o1	3	17	10	.	25*	i
CCc1nc(SCC(=O)Nc2c(C)nn(C)c2C)c2cnn(-c3ccccc3)c2n1	.	.	.	90*	.	.
C=CCn1c(SCC(=O)Nc2ccc3c(c2)OCO3)nc2ccccc2c1=O	3	-11	3	-23	i	i
O=C(Nc1ccncc1)Nc1cccc(C(F)(F)F)c1	0	3	-4	.	i	i
S=C(NCCSCc1ccc(Cl)c(Cl)c1)Nc1ccccc1	0	.	-1	.	100*	i
CCCC1Cc2c(sc(NC(=S)NC(=O)c3ccccc3)c2C#N)CO1 (stereo not given)	2	-1	6	86*	i	.
CC(C)CC(=O)NC(NC(=S)Nc1sc2c(c1C#N)CCCC2)C(Cl)(Cl)Cl (stereo not given)	2	.	-1	79*	100*	i
CCOC(=O)c1ccc(NC(=S)N2CCC(C(N)=O)CC2)cc1	2	0	0	30	i	i
CSC1=N/C(=C\c2c(F)cccc2Cl)C(=O)S1	-3	-14	1	74*	i	i
CCOc1cc(C(c2c(C)[nH][nH]c2=O)c2c(C)[nH][nH]c2=O)ccc1OCc1ccc([N+](=O)[O-])cc1	1	-2	-1	-7	i	i
Cc1ccc2c(C)c(C(=O)N3CCN(C4CCS(=O)(=O)C4)CC3)oc2c1C (stereo not given)	0	-16	-2	.	i	i
CCCC(=O)O[C@H]1C[C@@H](C)N(C(=O)c2ccccc2)c2ccc(C)cc21	0	.	-1	74*	i	i
Cc1cnc(NC(=O)CN2CCN(c3ccccn3)CC2)s1	-2	.	-3	74*	i	i
Cc1ccc(-c2cc(-c3ccccc3)c(C#N)c(Br)n2)cc1	0	8	-3	29	i	i
CCC(CC)C(=O)Nc1nnc(S(=O)(=O)N2c3ccccc3CC2C)s1 (stereo not given)	0	10	-1	.	i	i
SMILES	CHOP UPR activ	Hep lipid drop	UPR XBP1 act	CHOP inh	TMEM16A inh	TMEM16A act
COC(=O)c1c(NC(=S)Nc2ccccc2Cl)sc(C)c1C	-1	.	1	89*	i	i
CC1CCN(S(=O)(=O)c2cccc(C(N)=O)c2)CC1	3	-17	-1	-4	i	i
O=C(O)C1CCC(N2C(=O)c3c(Cl)c(Cl)c(Cl)c(Cl)c3C2=O)CC1 (stereo not given)	.	-6	.	.	i	.
CCOC(=O)CSc1nc2nc(C)cc(C)n2n1	-1	2	-1	83*	i	i
CC(=O)N/C(=N/c1nc(C)cc(C)n1)Nc1ccc(NC(C)=O)cc1	1	-2	2	40	i	i
O=S(CC(O)COCc1ccc(Cl)cc1)c1ccccn1 (stereo not given)	1	-3	1	-10	i	-8.1*
Cc1ccc2occ(/C=N/NC(=O)c3ccncc3)c(=O)c2c1	-1	-4	-5	.	i	i
CC(C)c1ccc(/C=N/Nc2ccc(C(=O)O)cc2)cc1	-11	-4	-8	84*	i	i
CC(OC(=O)c1ccc(Br)o1)C(=O)NCC1CCCCC1 (stereo not given)	0	.	-1	.	.	i
COc1ccc(-c2nnn(CC(=O)NCc3ccc4c(c3)OCO4)n2)cc1OC	-1	-8	0	21	i	i
Cc1ccccc1NC(=O)c1ccc2c(c1)C(=O)N(CCC(C)C)C2=O	1	3	-2	79*	i	i
COc1cc(NC(=O)c2cc3ccccc3cc2O)c(OC)cc1Cl	10	-4	13	83*	i	i
CCc1ccc2c(Cl)c(C(=O)N/N=C/c3c[nH]c4ccccc34)sc2c1	5	.	-3	71*	i	i
CCNC(=O)/C(=C/c1ccco1)NC(=O)/C=C/c1ccccc1	-4	.	-3	-2	i	i
CCC(=O)N/N=C/c1ccc(OS(=O)(=O)c2ccccc2)cc1	1	-6	0	15	i	i
COc1cc(C(=O)NCC(=O)NC(C)CCc2ccccc2)cc(OC)c1OC (stereo not given)	0	4	-4	.	i	i
Cc1ccc2c(c1)C(c1ccccc1)N(C(=O)c1ccc(Br)cc1)CC(=O)N2 (stereo not given)	.	.	.	.	i	i
COc1ccc(S(=O)(=O)N2CCC(C(=O)NCc3cccnc3)CC2)cc1OC	-2	-1	0	.	i	i
C=CCn1c(=O)c2c3c(sc2n2c(Nc4ccc(OC)cc4)nnc12)CCCC3	2	-9	4	12	i	i
CCOC(=O)COc1ccc2ccccc2c1/C=C/[N+](=O)[O-]	.	3	.	109*	i	i
O=C(C1=C[C@@H](c2ccccc2)C[C@@H](OCCCCO)O1)N1CCOCC1	1	1	0	13	100*	i
COc1ccccc1-n1c(-c2ccc(NS(C)(=O)=O)cc2)n[nH]c1=S	2	-4	-2	93*	i	i
COc1ccccc1N1CCN(C(=O)C2CCCN(S(=O)(=O)c3ccc4c(c3)oc(=O)n4C)C2)CC1 (stereo not given)	4	-5	-4	.	25*	i
O=c1[nH]c(CSc2nc3ccccc3[nH]2)nc2c1cnn2-c1ccccc1	1	-3	-3	56	100*	i
